Measured values pooled from the literature.
Protocols differ between the studies behind these lines.
MTNR1A: Melatonin receptor type 1A (MTNR1A, Homo sapiens, UniProt P48039)

Cc1nn(C)cc1-c1nc2c(N3CCN(Cc4ccc(Cl)cc4)CC3)c(Cl)cnc2[nH]1  remaining binding (Receptor-type tyrosine-protein kinase FLT3 (FLT3, Homo sapiens, UniProt P36888, K663Q); binding, competition with immobilised ligand; 1 µM): 0.8%
COc1ncccc1-c1cnn2ccc(N3CCN(C(=O)OC(C)C)CC3)nc12  remaining binding (BMP-2-inducible protein kinase (BMP2K, Homo sapiens, UniProt Q9NSY1); binding, competition with immobilised ligand; 1 µM): 3.5%
COc1ccc2[nH]cc(CCNC(=O)CI)c2c1  Emax (MTNR1A; cAMP, agonist, TR-FRET; CHO-K1; 20 min): 103%
CCN(CC)CCCC[C@H](NC(=O)[C@H](CC(C)C)NC(=O)[C@H](C)NC(=O)[C@H](Cc1ccccc1)NC(=O)c1ccc(C(C)(C)C)cc1)C(=O)N[C@@H](CO)C(=O)OC  ΔTm (BRWD3 (Homo sapiens, UniProt Q6RI45); thermal stability, DSF; 25 µM): -0.57 °C
COCc1c(-c2cc3cc(C)cc(OC)c3s2)c2c(N)ncnn2c1CN1CCNC(=O)C1  inhibition (5-hydroxytryptamine receptor 2C (HTR2C, Homo sapiens, UniProt P28335); ligand displacement, radioligand; 10 µM): 30%
COc1ccc2cccc(C(CO)CNC(=O)CF)c2c1 (stereo not drawn)  Emax (MTNR1A; cAMP, agonist, TR-FRET; CHO-K1; 20 min): 93%
Nc1ncc(-c2nc(N3CCOCC3)nc(N3CCOCC3)n2)c(C(F)F)n1  remaining binding (Serine/threonine-protein kinase SIK3 (SIK3, Homo sapiens, UniProt Q9Y2K2); binding, competition with immobilised ligand; 10 µM): 72%
C#Cc1n[nH]c2c(-c3cn(C(C)c4ccccn4)c(=O)[nH]c3=O)cc(F)cc12 (stereo not drawn)  inhibition (Myotonin-protein kinase (DMPK, Homo sapiens, UniProt Q09013); enzyme activity, inhibitor; 1 µM): 1.2%
Cc1ccccc1N(C)C(=O)Oc1nsnc1N1CCCCC1  inhibition (Fatty-acid amide hydrolase 1 (FAAH, Homo sapiens, UniProt O00519); enzyme activity, inhibitor; 10 µM, cell membranes): 40%
